From ChEMBL document CHEMBL1152451 (J Med Chem, 2009)

How the values were obtained:
Type in all cases: ADME, organism-based
[1] = tested on: Rattus norvegicus; assay: Increase in endogenous 14,15-EET/DHET ratio in spontaneously hypersensitive rat kidney at 300 mg/kg, po for 8 days by LC/MS/MS analysis; design: dose 300 mg/kg, route oral; conditions: in vivo, 192 h
Procedure, shortened: (§1)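 SHRs given daily oral doses, with kidneys analysed for endogenous epoxide/diol ratios and for 20-HETE. A parallel PK group of SHRs was sampled on the eighth day of dosing at 4 and 24 h postdose.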

[2] = tested on: Rattus norvegicus; assay: Increase in endogenous 20-HETE level in spontaneously hypersensitive rat kidney at 300 mg/kg, po for 8 days by LC/MS/MS analysis; design: dose 300 mg/kg, route oral; conditions: in vivo, 192 h; procedure, shortened: as §1
[3] = Drug level in spontaneously hypersensitive rat at 300 mg/kg, po qd for 8 days measured after 4 hrs post dose; design: dose 300 mg/kg, route oral; conditions: spontaneously hypersensitive rat (SHR), in vivo, read-out: Drug uptake
[4] = Drug level in spontaneously hypersensitive rat at 300 mg/kg, po qd for 8 days measured after 24 hrs post dose; design: dose 300 mg/kg, route oral; conditions: spontaneously hypersensitive rat (SHR), in vivo, read-out: Drug uptake
[5] = Volume of distribution at steady state in spontaneously hypersensitive rat at 1 mg/kg, iv and 2 mg/kg, po; conditions: spontaneously hypersensitive rat (SHR), in vivo, read-out: Vdss
[6] = Bioavailability in spontaneously hypersensitive rat at 1 mg/kg, iv and 2 mg/kg, po; conditions: spontaneously hypersensitive rat (SHR), in vivo
[7] = Clearance in spontaneously hypersensitive rat at 1 mg/kg, iv and 2 mg/kg, po; conditions: spontaneously hypersensitive rat (SHR), in vivo
[8] = Half life in spontaneously hypersensitive rat at 1 mg/kg, iv and 2 mg/kg, po; conditions: spontaneously hypersensitive rat (SHR), in vivo

O=C(N[C@@H]1C[C@H]1c1ccccc1)N1CCC(c2nc(-c3ccccn3)no2)CC1
fold change (FC) [1]: 2 | fold change (FC) [2]: 2.5 | concentration at 4 h [3]: 35 µM | concentration at 24 h [4]: 20 µM

O=C(NC1CC1c1ccccc1)N1CCC(c2nc(-c3ccccn3)no2)CC1 (stereo in doubt; 2d)
Vd [5]: 2.7 L/kg | bioavailability [6]: 77% | clearance [7]: 29 mL/min/kg | half-life [8]: 1.4 h
